Assay results from ChEMBL document CHEMBL1151172, “Further labdane and kaurane diterpenoids and other constituents from Plectranthus fruticosus” (2004).
Converted amounts (≈) assume the structure as drawn. The source made the active and inactive calls. The calls are words filed in the database; no cut-off is given here.

Key:
Pseudomonas aeruginosa = assay: Antimicrobial activity against Pseudomonas aeruginosa ATCC 27853 by serial broth microdilution method; type: functional, organism-based
Method in brief: (§1)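 MIC by NCCLS serial broth microdilution in Mueller-Hinton broth. Compounds dissolved in DMSO and tested at graded concentrations from 250 to 7.8 µg/mL. A solvent blank was included.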

Escherichia coli = assay: Antimicrobial activity against Escherichia coli ATCC 25922 by serial broth microdilution method; type: functional; method in brief: as §1
Candida albicans = assay: Antimicrobial activity against Candida albicans CIP 3153A by serial broth microdilution method; type: functional, organism-based
Method in brief: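 Yeast MIC by serial broth microdilution following NCCLS, using YMA medium. Compounds were dissolved in DMSO and tested over graded concentrations from 250 to 7.8 µg/mL, with a solvent blank.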

Staphylococcus aureus = assay: Antimicrobial activity against Staphylococcus aureus ATCC 25923 by serial broth microdilution method; type: functional; method in brief: as §1

MIC (Staphylococcus aureus)	MIC (Escherichia coli)	Structure (SMILES)	Activity (Pseudomonas aeruginosa)	Activity (Escherichia coli)	Activity (Candida albicans)
–	–	C=C1[C@H]2C[C@@]3(CC[C@H]4[C@@](C)(CCC[C@@]4(C)C(=O)OC)[C@@H]3C[C@@H]2OC(C)=O)[C@H]1O	inactive	inactive	inactive
–	–	COC(=O)[C@]1(C)CCC[C@@]2(C)[C@@H]3C[C@H](OC(C)=O)[C@@H]4C[C@]3(C=C4C)[C@H](O)C[C@@H]21	inactive	inactive	inactive
–	–	C=C1C[C@@]23CC[C@H]4[C@@](C)(CCC[C@@]4(C)C(=O)OC)[C@@H]2C[C@H](O)[C@@H]1C3	inactive	inactive	inactive
–	–	C=C1[C@H]2C[C@@]3(CC[C@H]4[C@@](C)(CCC[C@@]4(C)C(=O)O)[C@@H]3C[C@@H]2OC(C)=O)[C@H]1O	inactive	inactive	inactive
–	–	C=C1CC[C@@H]2[C@H]([C@H]3[C@H]1CC[C@@]3(O)CO)C2(C)C	inactive	inactive	inactive
–	–	COC(=O)[C@]1(C)CCC[C@@]2(C)[C@@H]3C[C@H](OC(C)=O)[C@@H]4C[C@@]3(CC[C@@H]21)[C@H]1O[C@]14C	inactive	inactive	inactive
–	–	C=C1C[C@]23C[C@H]1[C@@H](OC(C)=O)C[C@H]2[C@]1(C)CCC[C@@](C)(C(=O)O)[C@H]1C[C@H]3O	inactive	inactive	inactive
–	–	C[C@@]12CCC[C@@](C)(C(=O)O)[C@H]1C[C@@H](O)[C@@]13C[C@@H](CC[C@@H]21)[C@]1(C)O[C@@H]13	inactive	inactive	inactive
–	–	CC(=O)O[C@H]1C[C@@H]2[C@@]3(C=C(C=O)[C@H]1C3)CC[C@H]1[C@@]2(C)CCC[C@@]1(C)C(=O)O	inactive	inactive	inactive
62.5 µg/mL (≈ 161 µM)	–	COC(=O)[C@]1(C)CCC[C@@]2(C)[C@@H]3C[C@H](OC(C)=O)[C@@H]4C[C@]3(C=C4C=O)CC[C@@H]21	inactive	inactive	inactive
–	–	CC1=C[C@]23C[C@H]1CC[C@H]2[C@]1(C)CCC[C@@](C)(C(=O)O)[C@H]1C[C@H]3O	inactive	inactive	inactive
< 7.8 µg/mL	< 7.8 µg/mL	NC[C@H]1O[C@H](O[C@H]2[C@H](O)[C@@H](O[C@H]3O[C@H](CO)[C@@H](O)[C@H](N)[C@H]3O)[C@H](N)C[C@@H]2N)[C@H](O)[C@@H](O)[C@@H]1O [KANAMYCIN]	–	–	–
–	–	C=C/C(C)=C\C[C@@H]1C(=C)CC[C@@H]2C(C)(C)[C@H](O)[C@@H](O)C[C@@]12C	inactive	inactive	inactive
